Reference: ChEMBL document CHEMBL1149155, “Development of a new radioligand, N-(5-fluoro-2-phenoxyphenyl)-N-(2-[18F]fluoroethyl-5-methoxybenzyl)acetamide, for pet imaging of peripheral benzodiazepine receptor in primate brain” (J Med Chem, 2004)

How the values were obtained:
Mus musculus [1] = organism: Mus musculus; assay: Compound was tested for radioactivity level in mice adrenal glands (Compound is radiolabeled); assay type: ADME, organism-based, Adrenal gland; conditions: in vivo
Method in brief: (§1)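 Male ddY mice (30–40 g, 9 weeks) given 18F-ligand in saline (average 8 MBq) via tail vein; four per time point killed at 5, 15, 30, 60, 120 min. Brain, liver, lung, heart, kidney, adrenal, bone and blood weighed and gamma-counted; decay-corrected %ID/g wet tissue.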

Mus musculus [2] = organism: Mus musculus; assay: Compound was tested for radioactivity level in mice brain (Compound is radiolabeled); 2.2-4.9% ID/g; assay type: ADME, organism-based; conditions: in vivo; method in brief: as §1
Mus musculus [3] = organism: Mus musculus; assay: Compound was tested for radioactivity level in mice kidney (Compound is radiolabeled); assay type: ADME, organism-based; conditions: in vivo; method in brief: as §1
Mus musculus [4] = organism: Mus musculus; assay: Compound was tested for radioactivity level in mice lungs (Compound is radiolabeled); assay type: ADME, organism-based; conditions: in vivo; method in brief: as §1
Mus musculus [5] = organism: Mus musculus; assay: Compound (0.09% dose/g) was tested for accumulation in mice bone (Compound is radiolabeled) after 120 min; No increase; assay type: ADME, organism-based, Bone element; conditions: in vivo, 2 h; method in brief: as §1
[6] = Half life was determined; assay type: ADME; conditions: rat
[7] = molecular target: GABA-A receptor; anion channel; assay: In vitro inhibition of [11C]flumazenil binding to GABA-A central benzodiazepine receptor of rat brain
Method in brief: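 Rat brain sagittal cryosections (20 μm, male Sprague-Dawley) preincubated 20 min at 25 °C in 50 mM Tris-HCl pH 7.4, then incubated 30 min at 37 °C with [11C]flumazenil (1 nM) and compound 0.1–1000 nM; nonspecific binding defined with 10 μM flumazenil. Cerebellum radioactivity read by imaging plate; probit-derived IC50 converted to Ki; n = 3.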

Translocator protein [8] = molecular target: Translocator protein (Rattus norvegicus, UniProt P16257); assay: In vitro inhibition of [11C]2 binding to Peripheral benzodiazepine receptor (PBR) in rat brain; assay type: tissue-based
Translocator protein (Rattus norvegicus, UniProt P16257), sequence (P16257 whole entry, looked up): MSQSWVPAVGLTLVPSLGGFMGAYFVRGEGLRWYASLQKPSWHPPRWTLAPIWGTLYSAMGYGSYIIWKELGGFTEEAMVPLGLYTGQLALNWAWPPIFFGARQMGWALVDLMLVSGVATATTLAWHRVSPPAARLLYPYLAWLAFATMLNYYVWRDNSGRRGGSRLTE

[9] = Partition coefficient of the compound; assay type: physicochemical; conditions: octanol/water
Method in brief: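 LogD measured by shake-flask partition between phosphate buffer (pH 7.4) and octanol; mean of n = 3.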

Mus musculus [10] = organism: Mus musculus; assay: Compound (0.31% dose/g) was tested for accumulation in mice bone (Compound is radiolabeled) after 30 min; Low increase; assay type: ADME, organism-based; conditions: in vivo, 0.5 h; method in brief: as §1
Mus musculus [11] = organism: Mus musculus; assay: Compound was tested for radioactivity level in mice heart (Compound is radiolabeled); assay type: ADME, organism-based; conditions: in vivo; method in brief: as §1
[12] = molecular target: GABA-A receptor; anion channel; assay: Inhibition of [11C]flumazenil binding to GABA-A central benzodiazepine receptor of monkey brain
Translocator protein [13] = molecular target: Translocator protein (Homo sapiens, UniProt P30536); assay: Binding affinity for Peripheral benzodiazepine receptor compared to [11C]2 in monkey brain (No affinity); design: species or system Cercopithecidae; conditions: target entry is the homologue from another species
Translocator protein (Homo sapiens, UniProt P30536), sequence (P30536 whole entry): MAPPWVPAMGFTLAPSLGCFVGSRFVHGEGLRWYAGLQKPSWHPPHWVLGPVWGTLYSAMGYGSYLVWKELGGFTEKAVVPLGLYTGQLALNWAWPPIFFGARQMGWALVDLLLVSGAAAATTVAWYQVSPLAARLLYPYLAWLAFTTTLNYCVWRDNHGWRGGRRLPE

SMILES	Radioactivity level (Mus musculus [1]) [%]	Radioactivity level (Mus musculus [2]) [%]	Radioactivity level (Mus musculus [3]) [%]	Radioactivity level (Mus musculus [4]) [%]	Activity (Mus musculus [5])	T1/2 [6] [h]	Ki [7] [nM]	Ki (Translocator protein [8]) [nM]	logD [9]	Activity (Mus musculus [10])	Radioactivity level (Mus musculus [11]) [%]	IC50 [12] [nM]	IC50 (Translocator protein [13])
COc1ccc(OCI)c(CN(C(C)=O)c2cc(F)ccc2Oc2ccccc2)c1							> 1000	4.8	4.02				
CC(=O)Nc1cc(F)ccc1Oc1ccccc1												> 10000	Not Active
CCC(C)N(C)C(=O)c1cc2ccccc2c(-c2ccccc2Cl)n1 (stereo not drawn) [PK-11195]							> 1000		2.78				

Now from value to compound:

Radioactivity level (Mus musculus [1]) [%]	Radioactivity level (Mus musculus [2]) [%]	Radioactivity level (Mus musculus [3]) [%]	Radioactivity level (Mus musculus [4]) [%]	Activity (Mus musculus [5])	T1/2 [6] [h]	Ki [7] [nM]	Ki (Translocator protein [8]) [nM]	logD [9]	Activity (Mus musculus [10])	Radioactivity level (Mus musculus [11]) [%]	IC50 [12] [nM]	IC50 (Translocator protein [13])	SMILES
> 5	< 4.9	> 5	> 5	Not Active	1.83	> 1000	0.078	3.81	Partially active	> 5			COc1ccc(OCCF)c(CN(C(C)=O)c2cc(F)ccc2Oc2ccccc2)c1
						> 1000	18.1	4.65					COc1ccc(OCCOS(=O)(=O)c2ccc(C)cc2)c(CN(C(C)=O)c2cc(F)ccc2Oc2ccccc2)c1
						> 1000	0.16	3.65					COc1ccc(OC)c(CN(C(C)=O)c2cc(F)ccc2Oc2ccccc2)c1
> 5		> 5	> 5	5.6%	1.83	> 1000	0.17	3.7		> 5			COc1ccc(OCF)c(CN(C(C)=O)c2cc(F)ccc2Oc2ccccc2)c1
